# Results reported in ChEMBL document CHEMBL1140543, “Biphenyls as potent vitronectin receptor antagonists. Part 3: Squaric acid amides” (Bioorg Med Chem Lett, 2007).
# Legend:
# [1] = biological target: T1, Integrin alpha-V/beta-3 (Homo sapiens, UniProt P05106+P06756); assay: Binding affinity to integrin alpha-v-beta-3 receptor; format: protein-complex assay
# Target sequence in this assay (P05106 27-788 limits assumed): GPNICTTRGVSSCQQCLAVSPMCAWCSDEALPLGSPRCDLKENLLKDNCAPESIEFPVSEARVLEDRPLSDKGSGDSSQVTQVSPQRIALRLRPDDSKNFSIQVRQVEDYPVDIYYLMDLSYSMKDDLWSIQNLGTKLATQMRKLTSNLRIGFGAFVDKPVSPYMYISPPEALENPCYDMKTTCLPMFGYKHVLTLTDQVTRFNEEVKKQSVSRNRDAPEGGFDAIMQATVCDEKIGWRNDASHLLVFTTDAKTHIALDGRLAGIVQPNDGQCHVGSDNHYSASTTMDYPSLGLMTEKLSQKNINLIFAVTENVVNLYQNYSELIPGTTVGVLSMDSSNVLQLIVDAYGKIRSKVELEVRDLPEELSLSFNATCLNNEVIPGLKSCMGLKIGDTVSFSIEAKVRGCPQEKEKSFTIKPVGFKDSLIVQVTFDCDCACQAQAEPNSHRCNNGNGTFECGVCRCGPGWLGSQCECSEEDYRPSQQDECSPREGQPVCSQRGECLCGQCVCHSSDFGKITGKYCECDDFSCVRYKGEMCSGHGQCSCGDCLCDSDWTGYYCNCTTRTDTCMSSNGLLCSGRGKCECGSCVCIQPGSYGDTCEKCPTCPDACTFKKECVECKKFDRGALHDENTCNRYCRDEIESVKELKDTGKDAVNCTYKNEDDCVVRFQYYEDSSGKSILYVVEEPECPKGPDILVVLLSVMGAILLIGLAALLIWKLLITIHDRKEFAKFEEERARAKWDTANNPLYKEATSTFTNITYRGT
# Target sequence in this assay (P06756 31-889 limits assumed): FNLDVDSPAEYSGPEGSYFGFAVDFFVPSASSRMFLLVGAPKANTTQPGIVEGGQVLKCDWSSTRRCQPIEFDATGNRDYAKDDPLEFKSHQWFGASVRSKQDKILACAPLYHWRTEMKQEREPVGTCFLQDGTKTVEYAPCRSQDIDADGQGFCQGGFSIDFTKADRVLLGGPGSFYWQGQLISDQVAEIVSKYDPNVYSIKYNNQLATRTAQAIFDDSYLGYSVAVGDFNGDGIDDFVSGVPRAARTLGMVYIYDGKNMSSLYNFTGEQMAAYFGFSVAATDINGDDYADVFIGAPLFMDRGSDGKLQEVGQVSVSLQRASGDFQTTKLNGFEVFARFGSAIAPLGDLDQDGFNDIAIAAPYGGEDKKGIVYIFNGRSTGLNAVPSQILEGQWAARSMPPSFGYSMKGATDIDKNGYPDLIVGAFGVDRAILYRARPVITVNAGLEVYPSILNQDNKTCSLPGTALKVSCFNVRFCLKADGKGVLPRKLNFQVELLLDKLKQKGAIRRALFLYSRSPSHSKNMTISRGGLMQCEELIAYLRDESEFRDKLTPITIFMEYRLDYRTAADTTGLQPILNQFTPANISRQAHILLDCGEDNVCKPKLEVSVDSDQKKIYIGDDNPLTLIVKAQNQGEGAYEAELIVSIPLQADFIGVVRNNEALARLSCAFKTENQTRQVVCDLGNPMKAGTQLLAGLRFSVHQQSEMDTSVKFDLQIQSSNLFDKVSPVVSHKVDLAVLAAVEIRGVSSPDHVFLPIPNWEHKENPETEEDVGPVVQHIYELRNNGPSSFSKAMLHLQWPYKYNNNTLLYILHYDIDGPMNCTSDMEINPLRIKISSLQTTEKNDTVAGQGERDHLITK
# Target sequence in this assay (P06756 891-1048 limits assumed): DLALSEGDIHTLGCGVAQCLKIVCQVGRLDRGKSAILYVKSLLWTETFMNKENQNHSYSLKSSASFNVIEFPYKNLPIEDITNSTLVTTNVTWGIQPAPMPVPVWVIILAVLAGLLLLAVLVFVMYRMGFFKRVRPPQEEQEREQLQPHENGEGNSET
# [2] = biological target: Integrin alpha-IIb/beta-3 (Homo sapiens, UniProt P05106+P08514); assay: Binding affinity to GP2b3a receptor; format: protein-complex assay
# Sequence of Integrin alpha-IIb/beta-3 (P05106 27-788 limits assumed): as the sequence (P05106 27-788 limits assumed) above
# Sequence of Integrin alpha-IIb/beta-3 (P08514 32-887 limits assumed): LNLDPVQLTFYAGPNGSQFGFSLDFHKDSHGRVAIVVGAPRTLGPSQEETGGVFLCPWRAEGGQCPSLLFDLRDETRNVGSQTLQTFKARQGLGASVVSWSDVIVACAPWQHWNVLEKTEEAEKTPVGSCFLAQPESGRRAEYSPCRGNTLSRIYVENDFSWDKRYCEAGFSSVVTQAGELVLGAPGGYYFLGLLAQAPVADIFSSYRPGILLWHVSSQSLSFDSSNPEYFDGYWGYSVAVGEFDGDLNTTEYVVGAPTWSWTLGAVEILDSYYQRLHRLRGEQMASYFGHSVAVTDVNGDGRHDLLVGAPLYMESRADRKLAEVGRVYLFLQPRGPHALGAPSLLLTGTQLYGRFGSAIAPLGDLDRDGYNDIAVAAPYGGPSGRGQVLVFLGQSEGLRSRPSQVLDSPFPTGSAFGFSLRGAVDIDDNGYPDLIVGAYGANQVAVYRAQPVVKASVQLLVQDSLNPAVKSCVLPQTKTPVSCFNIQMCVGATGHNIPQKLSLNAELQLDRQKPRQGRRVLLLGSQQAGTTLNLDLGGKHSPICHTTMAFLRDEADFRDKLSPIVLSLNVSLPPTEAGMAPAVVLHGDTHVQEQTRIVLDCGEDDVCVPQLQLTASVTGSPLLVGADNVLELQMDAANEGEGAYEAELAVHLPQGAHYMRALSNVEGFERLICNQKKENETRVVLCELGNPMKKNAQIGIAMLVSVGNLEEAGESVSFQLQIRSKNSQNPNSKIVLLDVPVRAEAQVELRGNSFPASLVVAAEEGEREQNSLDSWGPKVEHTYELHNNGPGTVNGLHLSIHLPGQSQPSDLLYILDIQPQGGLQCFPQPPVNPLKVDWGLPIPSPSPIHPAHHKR
# Sequence of Integrin alpha-IIb/beta-3 (P08514 891-1039 limits assumed): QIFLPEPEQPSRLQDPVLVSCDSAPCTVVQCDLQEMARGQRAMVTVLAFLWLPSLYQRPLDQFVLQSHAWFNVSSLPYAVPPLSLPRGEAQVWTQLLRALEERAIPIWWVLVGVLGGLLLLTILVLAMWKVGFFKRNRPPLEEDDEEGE
# [3] = biological target: T1, Integrin alpha-V/beta-3; assay: Antagonist activity at human integrin alpha-v-beta-3 receptor expressed in HEK293 cells; format: functional, cell-based
# Outline: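 HEK 293 cells transfected with human αvβ3 were used. Inhibition of the adhesion of purified human vitronectin to these cells gave the cellular αvβ3 affinity.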
# [4] = Inhibition of smooth muscle cell migration; format: functional, Homo sapiens
# [5] = biological target: Albumin (Homo sapiens, UniProt P02768); assay: Binding affinity to human serum albumin by equilibrium dialysis
# Sequence of Albumin (P02768 whole entry): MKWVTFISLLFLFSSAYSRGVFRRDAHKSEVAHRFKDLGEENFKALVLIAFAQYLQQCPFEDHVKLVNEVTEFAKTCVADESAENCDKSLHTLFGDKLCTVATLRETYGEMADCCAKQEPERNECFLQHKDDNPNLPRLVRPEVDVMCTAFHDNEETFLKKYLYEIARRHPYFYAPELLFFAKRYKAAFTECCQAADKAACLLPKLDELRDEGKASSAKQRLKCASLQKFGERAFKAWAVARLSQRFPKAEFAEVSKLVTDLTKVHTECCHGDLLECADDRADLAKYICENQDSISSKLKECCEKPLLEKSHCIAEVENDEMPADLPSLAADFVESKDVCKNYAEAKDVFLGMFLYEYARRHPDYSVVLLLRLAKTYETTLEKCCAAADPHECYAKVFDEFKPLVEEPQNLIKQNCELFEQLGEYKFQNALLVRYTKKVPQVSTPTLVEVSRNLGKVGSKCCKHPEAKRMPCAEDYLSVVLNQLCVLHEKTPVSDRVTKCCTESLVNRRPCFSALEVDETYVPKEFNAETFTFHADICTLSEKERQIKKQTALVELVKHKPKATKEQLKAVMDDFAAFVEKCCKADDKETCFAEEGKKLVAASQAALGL
# [6] = system: Liver microsomes; assay: Clearance in rat liver microsomes; format: ADME, Microsome
Ki [1],Structure (SMILES),other results
0.0001 µM,CC1(C)C2CC[C@]1(S(=O)(=O)N[C@@H](Cc1ccc(-c3cccc(Nc4c(NC5CC5)c(=O)c4=O)c3)cc1)C(=O)O)C(=O)C2,
0.4 µM,Cc1cc(C)c(S(=O)(=O)N[C@@H](Cc2ccc(-c3cccc(NC(=O)c4cccnc4)c3)cc2)C(=O)O)c(C)c1,
0.001 µM,Cc1cc(C)c(S(=O)(=O)N[C@@H](Cc2ccc(-c3cccc(NC(=O)c4ncc[nH]4)c3)cc2)C(=O)O)c(C)c1,
0.01 µM,CS(=O)(=O)N[C@@H](Cc1ccc(-c2cccc(Nc3c(NC4CC4)c(=O)c3=O)c2)cc1)C(=O)O,
0.0005 µM,Cc1cc(C)c(S(=O)(=O)N[C@@H](Cc2ccc(-c3cccc(Nc4c(NC5CC5)c(=O)c4=O)c3)cc2)C(=O)O)c(C)c1,Ki [2]: 0.047 µM; Activity [3]: 13 nM; Activity [4]: 10 nM; Kd [5]: 0.42 µM; CL [6]: 65 mL/min/kg
0.0013 µM,Cc1cc(C)c(S(=O)(=O)N[C@@H](Cc2ccc(-c3cccc(NC4=NCCN4)c3)cc2)C(=O)O)c(C)c1,
> 2 µM,Cc1cc(C)c(S(=O)(=O)N[C@@H](Cc2ccc(-c3cccc(NC(=O)c4ccccn4)c3)cc2)C(=O)O)c(C)c1,
0.65 µM,Cc1cc(C)c(S(=O)(=O)N[C@@H](Cc2ccc(-c3cccc(NC(=O)c4ccco4)c3)cc2)C(=O)O)c(C)c1,
0.025 µM,Cc1cc(C)c(S(=O)(=O)N[C@@H](Cc2ccc(-c3cccc(Nc4c(NCc5ccccc5)c(=O)c4=O)c3)cc2)C(=O)O)c(C)c1,
,Cc1cc(C)c(S(=O)(=O)N[C@@H](Cc2ccc(-c3cccc(NC(=O)NC4CC4)c3)cc2)C(=O)O)c(C)c1,Ki [2]: 0.128 µM; Activity [3]: 85 nM; Activity [4]: 390 nM; Kd [5]: 0.74 µM
0.018 µM,Cc1cc(C)c(S(=O)(=O)N[C@@H](Cc2ccc(-c3cccc(Nc4n[s+]([O-])nc4NC4CC4)c3)cc2)C(=O)O)c(C)c1 (some centres not stated),
0.033 µM,Cc1cc(C)c(S(=O)(=O)N[C@@H](Cc2ccc(-c3cccc(NC(=O)c4ccc[nH]4)c3)cc2)C(=O)O)c(C)c1,
0.7 µM,Cc1cc(C)c(S(=O)(=O)N[C@@H](Cc2ccc(-c3cccc(NC(=O)c4ccncc4)c3)cc2)C(=O)O)c(C)c1,
0.011 µM,Cc1cc(C)c(S(=O)(=O)N[C@@H](Cc2ccc(-c3cccc(Nc4c(NCc5ccccn5)c(=O)c4=O)c3)cc2)C(=O)O)c(C)c1,
